Laboratory results as given in ChEMBL document CHEMBL3856259, “Evaluation of canthinone alkaloids as cerebral protective agents” (Bioorg Med Chem Lett, 2016).
Active and inactive are the calls of the source. The calls are words filed in the database; no cut-off is given here.

Experiments:
Meriones unguiculatus [1] = assay: Cerebral protective activity in cerebral ischemia-induced Mongolian gerbil assessed as passive avoidance test value at 100 mg/kg, po pretreated for 30 mins followed by bilateral ligation-induced ischemia for 5 mins measured on day 1 post 3 days ischemia induction relative to control; type: functional
Meriones unguiculatus [2] = assay: Cerebral protective activity in anesthetized cerebral ischemia-induced Mongolian gerbil hippocampus assessed as protective values on density of surviving neurons in CA1 subfields of hippocampus at 100 mg/kg, po pretreated for 30 mins followed by bilateral ligation-induced ischemia for 5 mins measured on day 1 post 3 days ischemia induction by hematoxylin and eosin staining based microscopic analysis relative to control; type: functional
Meriones unguiculatus [3] = assay: Cerebral protective activity against kainic acid-induced neuronal necrosis in po dosed Mongolian gerbil administered after kainic acid injection; type: functional, organism-based
Outline: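 Male Mongolian gerbils (n = 10), fasted overnight, given atropine (5.0 µg/animal) and pentobarbital anesthesia (40 mg/kg ip). Kainic acid in saline at pH 7.4 (0.2 µL of 1.0 µg/µL) infused stereotaxically into right hippocampal CA3 over 4.0 min. Drug dosed orally after the lesion. Perfusion-fixed 4 days later. Surviving CA1 neuron density (/mm) scored. Mean ± SEM.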

Meriones unguiculatus [4] = assay: Cerebral protective activity in cerebral ischemia-induced Mongolian gerbil assessed as reduction in neuronal cell death in CA1 subfields of hippocampus at 30 mg/kg, po administered twice at 3 and 6 hrs after cerebral ischemia induction; type: functional, organism-based
Outline: (§1)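 Gerbils (n = 10) subjected to bilateral carotid ligation ischemia, then given 30 mg/kg orally at 3 h or at 3 h and 6 h after ischemia. Brains perfusion-fixed in 10% neutral formalin and paraffin-embedded. 5-µm coronal sections stained with H&E. Surviving CA1 hippocampal neurons counted (/mm). Mean ± SEM, Student's t-test.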

Meriones unguiculatus [5] = assay: Cerebral protective activity in cerebral ischemia-induced Mongolian gerbil assessed as reduction in neuronal cell death at 30 mg/kg, po administered at 3hrs after cerebral ischemia induction; type: functional, organism-based; outline: as §1
[6] = Toxicity in Mongolian gerbil assessed as reduction in heart rate at 30 to 100 mg/kg, po; type: organism-based, Meriones unguiculatus; settings: in vivo
Outline: (§2)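 Heart rate and mean systolic blood pressure recorded in gerbils after oral doses of 30 and 100 mg/kg.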

[7] = Toxicity in Mongolian gerbil assessed as reduction in systolic blood pressure at 30 to 100 mg/kg, po; type: organism-based, Meriones unguiculatus; settings: in vivo; outline: as §2
[8] = Toxicity in Mongolian gerbil assessed as effect on body temperature at 30 to 100 mg/kg, po; type: organism-based, Meriones unguiculatus; settings: in vivo
[9] = Toxicity in Mongolian gerbil assessed as locomotion-reducing effect at 30 to 100 mg/kg, po; type: organism-based, Meriones unguiculatus; settings: in vivo
Meriones unguiculatus [10] = assay: Cerebral protective activity against ischemia in Mongolian gerbil assessed as reduction in 45Ca2+ accumulation in brain at 30 mg/kg, po administered after cerebral ischemia induction for 15 mins in presence of 45CaCl2 by autoradiographic analysis

SMILES | Activity (Meriones unguiculatus [1]) | Activity (Meriones unguiculatus [2]) [%] | further results
CCn1ccc2c3n(c(=O)c(=O)c(OC)c1-3)c1ccccc21 | <=40% | 46.2 | 
COC(=O)c1nccc2c1[nH]c1ccccc12 | <=40% | 30.1 | 
Cn1ccc2c3n(c(=O)c(=O)cc1-3)c1ccccc21 | >80% | 84.6 | 
[O-][n+]1ccc2c(c1)[nH]c1ccccc12 | <=40% | 13.8 | 
COc1c2n(C)ccc3c-2n(c(=O)c1=O)c1ccc(Br)cc31 | <=40% | -0.8 | 
CCc1c2n(C)ccc3c-2n(c(=O)c1=O)c1ccccc31 | <=40% | 26.3 | 
C[C@@H]1N[C@H](C(=O)O)Cc2c1[nH]c1ccccc21 | <=40% | -13.6 | 
Cn1ccc2c3n(c(=O)c(=O)cc1-3)c1c(Br)cc(Br)cc21 | <=40% | 3 | 
COc1c(OC)c2c3c(cc(=O)n2C)c2ccccc2n3c1=O | <=40% | 24.3 | 
COc1c(O)c(=O)n2c3ccccc3c3ccnc1c32 | <=40% | 13.9 | 
COc1c(O)c(=O)n2c3ccccc3c3cc(O)nc1c32 | <=40% | 26.2 | 
CCn1ccc2c3n(c(=O)c(=O)cc1-3)c1ccccc21 | <=40% | 92.3 | 
COc1c(OC)c2nc(O)cc3c4ccccc4n(c1=O)c23 | <=40% | 2.8 | 
Cn1c(=O)cc2c3ccccc3n3c(=O)ccc1c23 | <=40% | 10.6 | 
CC[C@@H]1N[C@H](C(=O)O)Cc2c1[nH]c1ccccc21 | <=40% | 10.9 | 
Cc1c2[nH]c3ccccc3c2cc[n+]1[O-] | <=40% | 14.2 | 
COc1c2n(C)ccc3c-2n(c(=O)c1=O)c1ccccc31 | >80% | 73.1 | Activity (Meriones unguiculatus [3]): Active; Activity (Meriones unguiculatus [4]): Active; Activity (Meriones unguiculatus [5]): Active; Activity [6]: Non-Toxic; Activity [7]: Non-Toxic; Activity [8]: Non-Toxic; Activity [9]: Non-Toxic; Activity (Meriones unguiculatus [10]): Active
COc1c(OC)c2nccc3c4ccccc4n(c1=O)c23 [4,5-DIMETHOXYCANTHIN-6-ONE] | <=40% | 20.8 | 
COc1ccc2c3ccn(C)c4cc(=O)c(=O)n(c3-4)c2c1 | >=40 - 60% | 53.8 | 
COc1c2n(C)ccc3c-2n(c(=O)c1=O)c1c(Br)cc(Br)cc31 | <=40% | -8.1 | 
COC(=O)[C@@H]1Cc2c([nH]c3ccccc23)[C@H](C)N1 | <=40% | 18.6 | 
Cn1ccc2c3n(c(=O)c(=O)cc1-3)c1ccc(Br)cc21 | <=40% | 27.3 | 
